Reference: ChEMBL document CHEMBL1122973, “Synthesis and platelet aggregation inhibitory activity of 4,5-bis(substituted)-1,2,3-thiadiazoles” (J Med Chem, 1985)
Values after ≈ are worked out from the molar mass of the structure shown. Values belong to the molecule of their own block, whether it stands above or below them.

Tests used:
Assay type in all cases: functional
Homo sapiens [1] = organism: Homo sapiens; experiment: In vitro inhibition of collagen-induced platelet aggregation in human platelet-rich plasma (PRP)
Outline: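 Citrated human blood spun at 200g, 10 min, 10 °C to give PRP. A further spin at 2000g, 10 min, 10 °C gave PPP, used to adjust the platelet count to 3×10^5/mm³. Collagen triggered aggregation. Approximate IC50 was read from 1/2 log steps of drug concentration. Flurbiprofen served as internal standard for day-to-day variation in platelet sensitivity.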

Homo sapiens [2] = organism: Homo sapiens; experiment: Potency relative to flurbiprofen in inhibiting collagen-induced platelet aggregation in human platelet-rich plasma (PRP)
Outline: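 Ratio of activity to flurbiprofen, the internal standard run alongside each day. The IC50 was approximate, from 1/2 log concentration intervals, for collagen-induced aggregation in human PRP. PRP came from citrated blood (200g, 10 min, 10 °C), with platelets adjusted to 3×10^5/mm³ using autologous PPP (2000g, 10 min, 10 °C).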

Homo sapiens [3] = organism: Homo sapiens; experiment: Percent inhibition of collagen-induced Platelet aggregation in human platelet-rich plasma (PRP) at a concentration of 0.001 ug/mL
Homo sapiens [4] = organism: Homo sapiens; experiment: Percent inhibition of collagen-induced Platelet aggregation in human platelet-rich plasma (PRP) at a concentration of 0.01 ug/mL
Homo sapiens [5] = organism: Homo sapiens; experiment: Percent inhibition of collagen-induced Platelet aggregation in human platelet-rich plasma (PRP) at a concentration of 0.032 ug/mL

IC50 (Homo sapiens [1]): 3.2 µg/mL
Structure (SMILES): Cl.Cl.Nc1ccc(-c2nnsc2-c2ccc(N)cc2)cc1
Relative potency (Homo sapiens [2]): 0.03

IC50 (Homo sapiens [1]): 0.01 µg/mL (≈ 0.0308 µM)
Structure (SMILES): CN(C)c1ccc(-c2nnsc2-c2ccc(N(C)C)cc2)cc1
Relative potency (Homo sapiens [2]): 10

IC50 (Homo sapiens [1]): 3.2 µg/mL (≈ 11.8 µM)
Structure (SMILES): Oc1ccc(-c2nnsc2-c2ccc(O)cc2)cc1
Relative potency (Homo sapiens [2]): 0.03

IC50 (Homo sapiens [1]): 3.2 µg/mL (≈ 11.3 µM)
Structure (SMILES): c1ccc(-c2nnsc2-c2ccc3c(c2)OCO3)cc1
Relative potency (Homo sapiens [2]): 0.03

IC50 (Homo sapiens [1]): 0.01 µg/mL (≈ 0.0373 µM)
Structure (SMILES): COc1ccc(-c2nnsc2-c2ccccc2)cc1
Relative potency (Homo sapiens [2]): 10

IC50 (Homo sapiens [1]): 0.003 µg/mL (≈ 0.0112 µM)
Structure (SMILES): COc1ccc(-c2snnc2-c2ccccc2)cc1
inhibition at 0.001 µg/mL (Homo sapiens [3]): 32.4%
inhibition at 0.01 µg/mL (Homo sapiens [4]): 56.8%
inhibition at 0.032 µg/mL (Homo sapiens [5]): 50%
Relative potency (Homo sapiens [2]): 31.3

IC50 (Homo sapiens [1]): 0.032 µg/mL (≈ 0.102 µM)
Structure (SMILES): COc1ccc(-c2snnc2-c2ccc(SC)cc2)cc1
Relative potency (Homo sapiens [2]): 3.1

IC50 (Homo sapiens [1]): 3.2 µg/mL (≈ 13.4 µM)
Structure (SMILES): c1ccc(-c2nnsc2-c2ccccc2)cc1
Relative potency (Homo sapiens [2]): 0.03

Further lines, the molecule ahead of its results:

Structure (SMILES): COc1ccc(-c2snnc2-c2ccc(OC)cc2OC)cc1
IC50 (Homo sapiens [1]): 0.032 µg/mL (≈ 0.0974 µM)
Relative potency (Homo sapiens [2]): 3.1

Structure (SMILES): c1csc(-c2nnsc2-c2cccs2)c1
IC50 (Homo sapiens [1]): 3.2 µg/mL (≈ 12.8 µM)
Relative potency (Homo sapiens [2]): 0.03

Structure (SMILES): COc1ccc(-c2snnc2-c2ccco2)cc1
IC50 (Homo sapiens [1]): 0.032 µg/mL (≈ 0.124 µM)
Relative potency (Homo sapiens [2]): 3.1

Structure (SMILES): COc1ccc(-c2csnn2)cc1
IC50 (Homo sapiens [1]): 3.2 µg/mL (≈ 16.6 µM)
Relative potency (Homo sapiens [2]): 0.03

Structure (SMILES): COc1ccc(-c2nnsc2-c2ccc(OC)cc2)cc1
IC50 (Homo sapiens [1]): 0.001 µg/mL (≈ 0.00335 µM)
inhibition at 0.001 µg/mL (Homo sapiens [3]): 32.4%
inhibition at 0.01 µg/mL (Homo sapiens [4]): 90%
inhibition at 0.032 µg/mL (Homo sapiens [5]): 55.4%
Relative potency (Homo sapiens [2]): 100

Structure (SMILES): CCNc1ccc(-c2nnsc2-c2ccc(NCC)cc2)cc1
IC50 (Homo sapiens [1]): 3.2 µg/mL (≈ 9.86 µM)
Relative potency (Homo sapiens [2]): 0.03

Structure (SMILES): c1ccc(-c2csnn2)cc1
IC50 (Homo sapiens [1]): 3.2 µg/mL (≈ 19.7 µM)
Relative potency (Homo sapiens [2]): 0.03

Structure (SMILES): COc1ccc(-c2nnsc2-c2cccs2)cc1
IC50 (Homo sapiens [1]): 1 µg/mL (≈ 3.64 µM)
Relative potency (Homo sapiens [2]): 0.1

Structure (SMILES): c1ccc(-c2cnns2)cc1
IC50 (Homo sapiens [1]): 3.2 µg/mL (≈ 19.7 µM)
Relative potency (Homo sapiens [2]): 0.03

Structure (SMILES): CC(=O)Oc1ccccc1C(=O)O [ASPIRIN]
Relative potency (Homo sapiens [2]): 0.01
